Laboratory results published in PubChem BioAssay.
Calls of active or inactive are those of the source.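 The calls were made as follows, unless noted: active = inhibition at or above 50% relative to wild type and mutant plate controls; inactive = inhibition below 50%.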

Key:
[1] = inhibitors of TNFa-induced NFkB p65 translocation, primary screen, imaging, HUVEC, MLSMR starter and 10KST1 sets (AID 438;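 active = inhibition above 20% together with a positive visual image hit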;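 also: compound added about 3h40 before a 20 min TNFalpha stimulation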;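 as to inhibition: signal is the nuclear over cytoplasmic p65 intensity ratio per well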); settings: HUVEC TNFa-induced p65 nuclear translocation; cell count: measured here: nuclei count (cytotoxicity indicator), at 2.08 µM; inhibition: at 2 µM, stronger effect = higher value, 0% TNFa-plus-vehicle, 100% no-TNFa wells
[2] = inhibitors of E-selectin induction by TNFa, primary screen, imaging, HUVEC, immunofluorescence, MLSMR starter and 10KST1 sets (AID 487;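 active = visually confirmed hit in the image check and inhibition above 20%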;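 as to inhibition: signal is fraction of cell area covered by stained E-selectin grains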;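 as to nuclei count: 100% = median nuclei count of all wells on the same plate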); settings: HUVEC TNFalpha-induced E-selectin immunofluorescence imaging, at 2 µM; inhibition: stronger effect = higher value; nuclei count: measured here: cell number, toxicity
[3] = DUSP6 inhibitors restoring Erk phosphorylation by chemical complementation, primary imaging in DUSP6-transfected HeLa (AID 609;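 active = compounds giving at least 50% inhibition in the cell-based MKP-3 phosphatase rescue imaging test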;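 as to inhibition: phospho-Erk level distribution per well compared with pooled transfected vehicle control wells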); settings: HeLa MKP-3 transfected, phospho-Erk imaging KS statistic, at 10 µM, cells stimulated with TPA for 15 min
[4] = biological target: Dual specificity protein phosphatase 6 (Homo sapiens) (UniProt Q16828); experiment: as above; settings: HeLa MKP-3 transfected, phospho-Erk imaging KS statistic; at 10 µM; stronger effect = higher value; cells stimulated with TPA for 15 min
[5] = biological target: Voltage-gated potassium channel subunit beta-2 (Rattus norvegicus) (UniProt P62483); experiment: KvBeta enzyme negative modulators, primary screen, biochemical, NADPH fluorescence (AID 622;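 active = fluorescence slope higher than the sample average by over 3 SD, cut at about -0.22 in these data, passing the limit was not always enough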;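 also: slope of raw intensity against log time taken from 70 to 1610 s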); settings: recombinant KvBeta, 4-cyanobenzaldehyde reduction, at 10 µM, stronger effect = higher value
[6] = biological target: Voltage-gated potassium channel subunit beta-2 (Rattus norvegicus) (UniProt P62483); experiment: KvBeta positive modulators, primary screen, biochemical, NADPH fluorescence (AID 623;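 active = NADPH fluorescence slope more negative than the mean of all samples by about 3 SD, 99.7% confidence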;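 also: fluorescence intensity change per second fitted from 20 to 320 s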); settings: Recombinant KvBeta, NADPH fluorescence decrease slope, 10 min; at 10 µM; stronger effect = lower value
[7] = biological target: Muscarinic acetylcholine receptor M4 (Homo sapiens) (UniProt P08173); experiment: compounds altering M4/GIRK thallium flux, either direction, primary screen, M4 allosteric agonist project, cell-based, HEK293 M4/GIRK, BTC-AM (AID 625;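 active = fluorescence slope after compound addition differing from the mean of all tested samples at 99.7% confidence, mostly higher but some lower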;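 also: thallium influx through GIRK channels coupled to M4 in HEK293 cells with BTC-AM dye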); settings: at 10 µM, actives lie on both sides
Method in brief: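 Material – HEK293 cells with M4 receptor and GIRK channels · Buffer or medium – pH 7.3 thallium assay buffer · Doses – one dose, 10 µM final · Timing – cells overnight at 37 °C, BTC-AM loading 1 h, reads 2 min total · Measured by – kinetic fluorescence with BTC-AM dye · Controls – carbachol and DMSO controls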

[8] = inhibitors of larval lipid processing in zebrafish, primary screen, whole organism, PED6 fluorescence, gall bladder and intestine (AID 686;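 active = a full or partial loss of lipid-probe fluorescence in the fish gall bladder, intestine or both, judged by eye; inactive = no fluorescence loss, or compound toxic to the fish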;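 also: larvae 5 to 7 days old with five fish per well; signal comes from phospholipase A2 cleavage of quenched PED6 carried via bile; overnight exposure to compound and PED6 before scoring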); settings: Zebrafish larvae PED6 lipid processing, fluorescence scoring; screened at 20 µM (by protocol)
Method in brief: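 system = live zebrafish larvae aged 5-7 days, whole organism | probe or stimulus = ingested quenched lipid PED6 at 100 nM | doses = 20 µM single dose | timing = overnight exposure | detection = fluorescence microscopy with visual scoring of gall bladder and intestine | read-out = visual per-well fluorescence inhibition score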

[9] = inhibitors of Chlamydomonas gravitaxis, primary screen, whole organism, Chlamydomonas reinhardtii, WT vs cilia-less mutant, absorbance, 96-well (AID 463189); settings: OD600 absorbance, 2 days, at 10 µM, stronger effect = higher value;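 also: 0% = wild type cc124 cells in DMSO and 100% = ciliumless bld1 mutant cells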
[10] = measured here: cell density z-score
[11] = measured here: nuclear c-Myc green intensity z-score
[12] = measured here: nuclear pErk red intensity z-score, stronger effect = higher value

Voltage-gated potassium channel subunit beta-2 (Rattus norvegicus), sequence (P62483 whole entry, looked up): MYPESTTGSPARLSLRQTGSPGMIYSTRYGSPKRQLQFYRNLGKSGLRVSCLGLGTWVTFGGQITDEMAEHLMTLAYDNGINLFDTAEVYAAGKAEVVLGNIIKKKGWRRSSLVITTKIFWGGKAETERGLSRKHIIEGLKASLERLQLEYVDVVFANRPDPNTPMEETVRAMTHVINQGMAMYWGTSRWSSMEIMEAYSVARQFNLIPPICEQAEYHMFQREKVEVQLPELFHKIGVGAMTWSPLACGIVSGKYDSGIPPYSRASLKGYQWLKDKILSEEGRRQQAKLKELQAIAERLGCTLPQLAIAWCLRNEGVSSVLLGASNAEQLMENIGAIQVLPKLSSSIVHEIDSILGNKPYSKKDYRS
Dual specificity protein phosphatase 6 (Homo sapiens), sequence (Q16828 whole entry, looked up): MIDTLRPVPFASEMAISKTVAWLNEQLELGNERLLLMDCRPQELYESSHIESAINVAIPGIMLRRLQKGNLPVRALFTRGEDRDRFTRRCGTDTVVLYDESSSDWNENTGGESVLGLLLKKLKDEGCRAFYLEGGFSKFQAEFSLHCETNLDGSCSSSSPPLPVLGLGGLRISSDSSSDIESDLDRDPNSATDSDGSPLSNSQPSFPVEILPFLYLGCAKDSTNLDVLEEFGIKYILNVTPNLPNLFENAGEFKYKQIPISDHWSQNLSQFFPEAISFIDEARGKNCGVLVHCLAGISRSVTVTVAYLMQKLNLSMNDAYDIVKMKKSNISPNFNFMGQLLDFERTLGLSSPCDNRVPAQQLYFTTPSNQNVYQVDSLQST
Muscarinic acetylcholine receptor M4 (Homo sapiens), sequence (P08173 whole entry, looked up): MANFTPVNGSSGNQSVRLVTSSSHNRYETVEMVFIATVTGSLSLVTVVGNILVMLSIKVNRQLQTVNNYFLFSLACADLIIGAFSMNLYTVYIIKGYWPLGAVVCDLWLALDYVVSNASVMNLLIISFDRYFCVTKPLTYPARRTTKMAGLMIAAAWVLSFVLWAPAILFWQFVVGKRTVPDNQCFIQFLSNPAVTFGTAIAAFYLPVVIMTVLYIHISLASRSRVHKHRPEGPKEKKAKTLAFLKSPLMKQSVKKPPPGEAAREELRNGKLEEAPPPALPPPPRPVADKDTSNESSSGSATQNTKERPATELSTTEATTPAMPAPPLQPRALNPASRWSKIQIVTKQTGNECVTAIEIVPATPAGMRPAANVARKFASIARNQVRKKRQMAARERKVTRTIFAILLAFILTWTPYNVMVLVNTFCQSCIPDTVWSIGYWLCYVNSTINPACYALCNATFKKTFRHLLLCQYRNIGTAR

Compound | cell count [1] | inhibition [1] | inhibition [2] | nuclei count [2] | z-score [3, 10] | z-score [3, 11] | z-score [3, 12] | inhibition [4] | fluorescence slope [5] | NADPH fluorescence slope [6] | fluorescence slope [7] | outcome [8] | inhibition [9]
Cc1cc(NC(CC(C)C)C(=O)O)nc(Cc2ccccc2)n1 (stereo unspecified) | 372 | -2.8% (inactive) | -117% (inactive) | 188% | -0.0865 | -1.02 | 0.665 | 5.42% (inactive) | -0.47 (inactive) | -0.000155 (inactive) | 0.00469 (inactive) | inactive | 0.592% (inactive)
c1ccc2c(N3CCCCC3)nc(N3CCCCC3)nc2c1 | 497 | -2.8% (inactive) | 20.7% (inactive) | 159% | -1.53 | 0.598 | 1.04 | 1.9e-07% (inactive) | -0.388 (inactive) | -3.5e-05 (inactive) | 0.00468 (inactive) | inactive | 4.68% (inactive)
CC(C)Cc1nc(N2CCN(C(=O)Cc3ccccc3)CC2)c(C#N)c2c1COC(C)(C)C2 | 601 | -8.9% (inactive) | -80.2% (inactive) | 153% | -0.132 | -0.0812 | -0.136 | 9.07% (inactive) | -0.453 (inactive) | -0.000102 (inactive) | 0.00471 (inactive) | inactive | 13.3% (inactive)
COc1ccc(C2C(C#N)=C(C)NC3=C2C(=O)c2ccccc23)cc1 (stereo unspecified) | 678 | 0.7% (inactive) | -27.5% (inactive) | 145% | 1.09 | 1.69 | -1.69 | 21.8% (inactive) | -0.5 (inactive) | -4.8e-05 (inactive) | 0.00419 (inactive) | inactive | -2.6% (inactive)
Cc1ccc(OCC(O)CNS(=O)(=O)c2ccccc2C(=O)O)cc1 (stereo unspecified) | 625 | -11.3% (inactive) | -18.3% (inactive) | 152% | 0.248 | 0.991 | -0.853 | 21.4% (inactive) | -0.412 (inactive) | -2.6e-05 (inactive) | 0.00639 (inactive) | inactive | -7.23% (inactive)
COc1ccc(N2C(=O)CC(N(Cc3ccc(S(N)(=O)=O)cc3)C(C)=O)C2=O)cc1 (stereo unspecified) | 550 | 4.1% (inactive) | 19.1% (inactive) | 126% | 0.546 | -0.739 | 0.891 | 20.2% (inactive) | -0.481 (inactive) | -3.2e-05 (inactive) | 0.00578 (inactive) | inactive | 9.88% (inactive)
O=C1C(=O)N(Cc2cccnc2)C(c2ccccn2)/C1=C(/O)c1ccccc1 (stereo unspecified) | 620 | -5.9% (inactive) | -74.4% (inactive) | 158% | -0.531 | 0.731 | -0.436 | -8.95% (inactive) | -0.503 (inactive) | -6.6e-05 (inactive) | 0.00562 (inactive) | inactive | 6.67% (inactive)
COc1cc(C2Nc3cccc4cccc(c34)N2)cc(OC)c1OC(C)=O | 498 | -3.5% (inactive) | -2.1% (inactive) | 85.3% | 0.65 | -1.19 | 0.407 | -2.59% (inactive) | -0.474 (inactive) | 7.8e-06 (inactive) | 0.00327 (inactive) | inactive | 17.1% (inactive)
CCC(=O)Nc1nc(C)c(Oc2ccccc2)c(=O)[nH]1 | 696 | -5.5% (inactive) | 34.5% (inactive) | 151% | -0.359 | -0.286 | 0.522 | -9.53% (inactive) | -0.412 (inactive) | -4.2e-05 (inactive) | 0.00483 (inactive) | inactive | 2.71% (inactive)
COc1ccc(CCn2c(=N)c(C(=O)NCc3ccco3)cc3c(=O)n4ccccc4nc32)cc1OC | 633 | -2.8% (inactive) | -94.3% (inactive) | 174% | 1.26 | -0.19 | 0.299 | 14.4% (inactive) | -0.507 (inactive) | -2.1e-05 (inactive) | 0.00335 (inactive) | inactive | -2.16% (inactive)
COc1cccc(C(=O)N2CCN(Cc3ccccn3)CC2)c1OC | 503 | -5.7% (inactive) | -70.6% (inactive) | 158% | -2.51 | 0.355 | 0.989 | -12.3% (inactive) | -0.466 (inactive) | -5.6e-05 (inactive) | 0.00645 (inactive) | inactive | 1.71% (inactive)
COc1ccccc1NC(=O)c1c(C)cc(=O)oc1C | 601 | -14.3% (inactive) | 35.3% (inactive) | 145% | -0.227 | -0.0987 | -0.0601 | -4.59% (inactive) | -0.409 (inactive) | -3e-05 (inactive) | 0.00639 (inactive) | inactive | 17.9% (inactive)
Nc1nnnn1/N=C/c1ccco1 | 510 | -4% (inactive) | -8.3% (inactive) | 90.4% | 0.476 | 0.245 | -0.718 | 11% (inactive) | -0.502 (inactive) | -4.9e-05 (inactive) | 0.00713 (inactive) | inactive | -6.14% (inactive)
C=CCOC(=O)C1=C(C)NC(SCC(=O)Nc2ccc(C)c(Cl)c2)=C(C#N)C1c1ccco1 (stereo unspecified) | 654 | -12.4% (inactive) | -141% (inactive) | 165% | 0.0936 | -0.359 | 0.4 | 10.1% (inactive) | -0.465 (inactive) | -2.6e-05 (inactive) | 0.00959 (inactive) | inactive | 6.54% (inactive)
CCCSc1nnc(NC(=O)Nc2ccc(F)cc2)s1 | 660 | -13.9% (inactive) | -24% (inactive) | 182% | 0.28 | -1.17 | -0.511 | 20.2% (inactive) | -0.488 (inactive) | -6.8e-05 (inactive) | 0.00807 (inactive) | inactive | 6.75% (inactive)
CCC(C(=O)Nc1nccs1)(C(F)(F)F)C(F)(F)F | 719 | -18.9% (inactive) | -106% (inactive) | 203% | 0.755 | 0.213 | 0.296 | 5.95% (inactive) | -0.49 (inactive) | -6.4e-05 (inactive) | 0.00509 (inactive) | inactive | 0.594% (inactive)
CCC1CC2(C)NC(=O)c3c(sc4c3CC(C)(C)OC4)N2C1=O (stereo unspecified) | 497 | -0.8% (inactive) | -48.8% (inactive) | 175% | 0.444 | 0.00352 | -0.401 | 1.98% (inactive) | -0.397 (inactive) | 3.9e-06 (inactive) | 0.00496 (inactive) | inactive | 31.2% (inactive)
Nc1nc2n(n1)C(c1ccc(F)cc1)CC(c1ccc(F)cc1)N2 (stereo unspecified) | 346 | -13.8% (inactive) | -43.3% (inactive) | 97% | -0.282 | 0.742 | -0.273 | 5.65% (inactive) | -0.457 (inactive) | -5.2e-05 (inactive) | 0.00499 (inactive) | inactive | 19.7% (inactive)
COn1c(SC2CCCCC2)nc2ccccc2c1=O | 587 | -3.1% (inactive) | -35.7% (inactive) | 160% | 0.823 | 0.448 | -1.08 | -7.28% (inactive) | -0.48 (inactive) | -7.1e-05 (inactive) | 0.00976 (inactive) | inactive | 0.873% (inactive)
CCc1nc(NCC(C)C)c(C#N)c2c1COC(C)(C)C2 | 547 | 7.2% (inactive) | -13.8% (inactive) | 106% | -2.04 | -0.00331 | 2.22 | -9.91% (inactive) | -0.203 (inactive) | 2.4e-07 (inactive) | 0.00805 (inactive) | inactive | -8.36% (inactive)
COc1cccc(C2/C(=C(\O)c3ccc(OC)c(OC)c3)C(=O)C(=O)N2c2cc(C)on2)c1 (stereo unspecified) | 715 | 1.5% (inactive) | -63.2% (inactive) | 178% | -0.072 | -0.154 | 1.26 | -4.7% (inactive) | -0.449 (inactive) | -3e-05 (inactive) | 0.00553 (inactive) | inactive | -1.1% (inactive)
c1ccc(-n2ncc3c(NCC4CCCO4)ncnc32)cc1 (stereo unspecified) | 597 | -4% (inactive) | -84.5% (inactive) | 113% | -2.6 | -0.155 | 1.07 | 1.42% (inactive) | -0.389 (inactive) | -9.3e-05 (inactive) | 0.00807 (inactive) | inactive | -15.2% (inactive)
Cc1ccc(Oc2nc3c(c(=O)n(Cc4ccccc4F)c(=O)n3C)n2C)cc1 | 749 | 2.1% (inactive) | -74.9% (inactive) | 156% | 0.256 | -1.95 | -0.363 | 19.8% (inactive) | -0.508 (inactive) | -3.8e-05 (inactive) | 0.00827 (inactive) | inactive | 11.6% (inactive)
COc1ccc(N2CCN(c3oc(COc4ccc(Cl)cc4)nc3C#N)CC2)cc1 | 374 | -3.3% (inactive) | -61.3% (inactive) | 106% | 1.12 | 0.417 | 0.177 | 2.71% (inactive) | -0.46 (inactive) | -7e-05 (inactive) | 0.00414 (inactive) | inactive | -10.3% (inactive)
CCc1ccc(NC(=O)CSC2=C(C#N)C(c3ccc4c(c3)OCO4)CC(=O)N2)cc1 (stereo unspecified) | 599 | -14% (inactive) | 41.8% (inactive) | 91.1% | 1.39 | -1.52 | -0.214 | 22.7% (inactive) | -0.491 (inactive) | -4.6e-05 (inactive) | 0.00667 (inactive) | inactive | -5% (inactive)
CSc1nncc(=O)[nH]1 | 642 | 1.5% (inactive) | -96.8% (inactive) | 160% | 0.525 | -0.545 | -0.327 | 6.51% (inactive) | -0.452 (inactive) | -4.4e-05 (inactive) | 0.00648 (inactive) | inactive | -3.84% (inactive)
CCOC(=O)c1[nH]c2ccccc2c1N=CN(CC)CC | 684 | 0.2% (inactive) | -230% (inactive) | 160% | -0.555 | 0.832 | 0.765 | 1.9e-07% (inactive) | -0.472 (inactive) | -5.6e-05 (inactive) | 0.00609 (inactive) | inactive | -14.4% (inactive)
